S1P1 ag-PAM = activates or potentiates agonism at human S1P1 receptor; P21453; S1P1 CRE-bla cells, forskolin, beta-lactamase FRET, potentiator mode; S1P1 agonist co-added at EC20, 2 nM; 100% = saturating reference agonist, 0% = basal; activation, % at 9.5 µM; actives 0.57% (n = 56,000); AID 449;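 active = activation above a cutoff set at the mean activation of all tested compounds plus 3 SD, cut at about 54% in these data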;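 also: forskolin at 4 µM as EC80 and the EC20 agonist is SEW2871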
D1 mod = D1 dopamine receptor (human) allosteric modulation; B-score at 10 µM; HEK293 D1, CRE-luciferase, dopamine EC30 potentiation; actives deviate in either direction; actives 5.9% (n = 58,000);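 active = luminescence count or its row- and column-corrected plate score outside the 99.7% band of the plate's sample wells, on either side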
Target sequence (P21728 whole entry, looked up): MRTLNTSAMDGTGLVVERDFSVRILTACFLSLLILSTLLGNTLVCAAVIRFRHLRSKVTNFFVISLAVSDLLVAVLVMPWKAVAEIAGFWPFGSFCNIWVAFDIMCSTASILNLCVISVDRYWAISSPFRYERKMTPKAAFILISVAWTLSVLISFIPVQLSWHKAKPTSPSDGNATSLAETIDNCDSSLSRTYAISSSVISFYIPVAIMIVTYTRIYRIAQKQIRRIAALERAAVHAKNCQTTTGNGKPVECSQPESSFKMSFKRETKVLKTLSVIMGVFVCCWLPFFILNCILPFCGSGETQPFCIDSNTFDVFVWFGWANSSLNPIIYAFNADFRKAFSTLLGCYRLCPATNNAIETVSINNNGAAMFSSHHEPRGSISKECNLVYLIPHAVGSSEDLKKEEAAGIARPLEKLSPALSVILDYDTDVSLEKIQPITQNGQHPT
M1 ag = agonists of M1 muscarinic receptor. CHO-M1 cells, Fluo-4 calcium fluorescence, agonist mode; stronger effect = higher value. B-score at 10 µM. actives 3% (n = 64,000). AID 626;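 active = fluorescence rise, raw or as B-score row- and column-corrected plate score, outside the 99.7% band of its plate's samples, either direction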
M1 antagonist = antagonists of rat M1 muscarinic receptor. P08482. CHO-M1 cells, Fluo-4 calcium, ACh EC80 antagonist mode; stronger effect = lower value. B-score at 10 µM. actives 3.4% (n = 64,000). AID 628;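 active = calcium fluorescence response, raw or row-and-column corrected B-score, differing from the plate sample mean either way at a set confidence level, mostly lower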
S1P3 agonist = activates the human S1P3 receptor; S1P3 NFAT-BLA reporter cells, agonism, FRET ratio; relative to 1 µM S1P, basal subtracted; Q99500; actives 0.1% (n = 60,000); activation, % at 4.5 µM; AID 373;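 active = activation above the screen-wide mean plus 3 SD, cut at about 4.5% in these data, passing the limit was not always enough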
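Benchmarks: high control 1 µM S1P / System: stable CHO line with human S1P3, Gα16, NFAT-BLA reporter / Dosing: single compound concentration, 4.5 µM final / Timing: 4 h compound at 37 °C, 2 h substrate at RT / Measured by: FRET β-lactamase substrate fluorescence, excitation 405 nm, 460/535 nm emission ratio, background-subtracted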
M1 antag confirm = M1 muscarinic receptor (rat) antagonism, confirmed; CHO-M1 cells, Fluo-4 calcium, ACh EC80 antagonism; stronger effect = lower value; AID 677; actives 43% (n = 1,700); calcium response (max-min fluorescence) at 10 µM; shares compounds with M1 antagonist;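 active = calcium response below the same-plate mean of wells given acetylcholine alone at its 80%-effect dose, minus 3 SD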
mGluR4 antag = mGluR4 (human) activity, M1 antagonist secondary assay; shares compounds with M1 antagonist; CHO-mGluR4 calcium flux, Fluo-4 fluorescence, glutamate EC80; stronger effect = lower value; fluorescence response (max-min) at 10 µM; actives 0.9% (n = 1,700); AID 678;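 active = fluorescence response below the plate's average for near-maximal glutamate wells, less 3 SD of those wells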;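 also: raw unnormalized fluorescence span taken in the window right after glutamate addition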
Large screens that a line does not name were inactive (follow-up assays come after a bar, where shown). Shown are actives, neighbours in structure and some others; about 11% of the full set was active somewhere.

CCc1cccc(NC(=O)CS(=O)Cc2nc(-c3ccc(C)cc3)oc2C)c1 (stereo not given)	none
CC(C)(C)NC(=O)Cn1cc(C#N)c2cc(Br)ccc21	none
COc1ccccc1NC(=O)N1CCCC1C(=O)NC12CC3CC(CC(C3)C1)C2 (stereo not given)	none
O=C(OCn1nnc2ccccc2c1=O)c1ccc(S(=O)(=O)N2CCOCC2)cc1	none (no result: S1P1 ag-PAM, S1P3 agonist)
CCOC(=O)N1CCC(Nc2c(NCCN3CCN(Cc4ccccc4)CC3)c(=O)c2=O)CC1	M1 antagonist -6.7 | M1 antag confirm inactive | mGluR4 antag inactive
CCOc1cc(S(=O)(=O)n2nc(C)cc2C)ccc1F	M1 antagonist -5.2 (no result: D1 mod) | M1 antag confirm inactive | mGluR4 antag inactive
Cc1nnc2n(CCc3ccccc3)c(=O)c3c4c(sc3n12)CCCC4	none (no result: S1P1 ag-PAM)
CCOC(=O)c1c(C)n(C)c2ccc(O)c(CN3CCC(C)CC3)c12	M1 antagonist -2 | M1 antag confirm inactive | mGluR4 antag inactive
COc1ccc(N2C(=O)CCC(C(=O)N3CCOCC3)C2c2ccc(F)cc2)cc1 (stereo not given)	M1 antagonist -3.1 (no result: S1P1 ag-PAM, D1 mod, S1P3 agonist) | M1 antag confirm inactive | mGluR4 antag inactive
Cc1oc(-c2cccc(Cl)c2)nc1CN1CCC(C(=O)N2CCN(c3ccccn3)CC2)CC1	none
Cc1ccc(S(=O)(=O)NC(CC(=O)NCc2ccco2)c2ccco2)cc1 (stereo not given)	M1 antagonist -4.7 | M1 antag confirm inactive | mGluR4 antag inactive
CCOc1ccc(-c2nnc(-c3snc(-c4ccc(F)cc4)c3N=CN(C)C)o2)cc1	none
CN(C)C(=O)CSc1nnc(-c2cc(-c3cccs3)nc3ccccc23)o1	M1 antagonist -3.7 | M1 antag confirm inactive | mGluR4 antag inactive
CCOC(=O)c1ccc(N2C(=O)CC(SCC(N)C(=O)OCC)C2=O)cc1 (stereo not given)	none (no result: S1P1 ag-PAM, S1P3 agonist)
Cc1cc(C)nc(SCc2nnc(SCc3ccccc3Cl)o2)n1	M1 antagonist -4.5 | M1 antag confirm inactive | mGluR4 antag inactive
Cc1ccc(N=C2SCCCN2C(=O)c2ccco2)cc1Cl	M1 antagonist -1.9 (no result: S1P1 ag-PAM, S1P3 agonist) | M1 antag confirm 532 | mGluR4 antag inactive
CCN(CCCNC(=O)c1c(C)cc(=O)oc1C)c1cccc(C)c1	M1 antagonist -2.9 (no result: S1P1 ag-PAM, S1P3 agonist) | M1 antag confirm 522 | mGluR4 antag inactive
CCOC(=O)c1ccc2c(c1)nc(C1CCN(S(=O)(=O)c3cccs3)CC1)n2CC	M1 antagonist -2.9 | M1 antag confirm 474 | mGluR4 antag inactive
CCOCCCn1c(=N)c(C(=O)NCc2ccc3c(c2)OCO3)cc2c(=O)n3ccccc3nc21	M1 antagonist -2.7 | M1 antag confirm inactive | mGluR4 antag inactive
CCCS(=O)(=O)N1CCCC(C(=O)NCCCN(C)c2ccccc2)C1 (stereo not given)	none
Cc1onc(-c2c(Cl)cccc2Cl)c1C(=O)Nc1ccc2c(c1)OCCO2	M1 antagonist -3.1 | M1 antag confirm 424 | mGluR4 antag inactive
COc1ccc2[nH]c(=O)c(CN(C)C(=O)COc3ccccc3)cc2c1	M1 antagonist -9 | M1 antag confirm inactive | mGluR4 antag inactive
OC(CCN1CCCC1)(c1ccccc1)C1CCCCC1 (stereo not given)	M1 antagonist -16 | M1 antag confirm 17 | mGluR4 antag inactive
Cc1cc(C)c(NC(=O)c2ccc(S(=O)(=O)N3CCOCC3)cc2)c(C)c1	none
O=C(CSc1nnc(-c2cc3ccccc3cc2O)n1Cc1ccco1)c1ccc(F)cc1	none
Cc1nc(N2CCN(C(=O)c3ccco3)CC2)c2c3c(sc2n1)CCC3	M1 antagonist -3.1 (no result: S1P1 ag-PAM, S1P3 agonist) | M1 antag confirm inactive | mGluR4 antag inactive
Cc1csc2nc(CCNS(=O)(=O)c3ccc4c(c3)OCCO4)cn12	M1 antagonist -2.6 | M1 antag confirm inactive | mGluR4 antag inactive
Cc1ccc(Nc2nc(OC(C(F)(F)F)C(F)(F)F)nc(N3CCOCC3)n2)cc1	M1 antagonist -3.7 (no result: S1P1 ag-PAM, S1P3 agonist) | M1 antag confirm inactive | mGluR4 antag inactive
O=C(CCCCCn1c(=O)[nH]c2ccccc2c1=O)NCCCN1CCN(c2ccccc2F)CC1	M1 antagonist -3.5 | M1 antag confirm inactive | mGluR4 antag inactive
CCOC(=O)Nc1ccc2c(c1)N(C(=O)CCN(C)C)c1ccccc1S2	M1 antagonist -10 | M1 antag confirm 22 | mGluR4 antag inactive
Cc1cc(C)n(CC2CC(=O)N(c3ccc(Cl)c(Cl)c3)C2=O)n1 (stereo not given)	M1 antagonist -2.6 | M1 antag confirm inactive | mGluR4 antag inactive
CCCCc1c(C)nn(-c2nnc3c4ccccc4n(CC)c3n2)c1C	M1 antagonist -2.7 | M1 antag confirm inactive | mGluR4 antag inactive
Clc1ccc(Cc2noc(-c3cccs3)n2)cc1	none (no result: S1P1 ag-PAM)
CC1CCCN(C(C(=O)Nc2ccc3c(c2)OCO3)c2ccccc2)C1 (stereo not given)	M1 antagonist -5 | M1 antag confirm 479 | mGluR4 antag inactive
C=CCC(O)(CCN1CCCCC1)c1ccccc1 (stereo not given)	M1 antagonist -8 | M1 antag confirm 97 | mGluR4 antag inactive
Cc1ccc(-c2noc(CCC(=O)N(C)c3ccccc3C)n2)cc1	none
COc1ccc(N2C(=O)CCC(C(=O)N3CCCCC3)C2c2ccc(F)cc2)cc1 (stereo not given)	none
CCOC(=O)c1cnc(-c2ccccc2)nc1N	M1 antagonist -2.2 | M1 antag confirm inactive | mGluR4 antag inactive
COc1ccccc1CNS(=O)(=O)c1cccc(S(=O)(=O)N2CCOCC2)c1	M1 antagonist -4.7 | M1 antag confirm inactive | mGluR4 antag inactive
CCN(CC)CCCn1c(=S)[nH]c2ccc(Cl)cc2c1=O	M1 antagonist -1.4 (no result: S1P1 ag-PAM, S1P3 agonist) | M1 antag confirm inactive | mGluR4 antag inactive
CCc1[nH]nc2c1C(c1cccnc1)C(C#N)=C(N)O2 (stereo not given)	none
Cn1c(C(=O)OC(C(=O)NC2CCCCC2)c2ccncc2)cc2sccc21 (stereo not given)	none
Cc1cc(C)n(C(=O)c2cc3ccccc3c(=O)o2)n1	M1 antagonist -5.1 | M1 antag confirm inactive | mGluR4 antag inactive
CCNC(=O)C1CC(=O)N(Cc2ccc(F)cc2)C(=Nc2ccc(OC)cc2)S1 (stereo not given)	none
Cc1ccccc1NC(=O)CCN1CCCCCC1	none (no result: S1P1 ag-PAM)
COc1ccc(N(CC(=O)NC(C)(C)C)S(=O)(=O)c2ccccc2)cc1OC	none
CC(C)(C)c1[nH]nc2c1C(c1cccnc1)C(C#N)=C(N)O2 (stereo not given)	M1 antagonist -4.1 | M1 antag confirm inactive | mGluR4 antag 163
O=C(Nc1sc2c(c1C(=O)NC1CCCCC1)CCC2)c1ccco1	none
Clc1ccc(OCc2nnc(SCCN3CCCCC3)n2Cc2ccco2)cc1	M1 antagonist -13 | M1 antag confirm 21 | mGluR4 antag inactive
Cn1c(SCc2ccc(Br)cc2)nnc1-c1cccs1	M1 antagonist -4.4 | M1 antag confirm inactive | mGluR4 antag inactive

From PubChem
